Test results: ChEMBL document CHEMBL1157245, “Bromophenols coupled with methyl gamma-ureidobutyrate and bromophenol sulfates from the red alga Rhodomela confervoides” (J Nat Prod, 2006)
pIC50: −log10 of the molar value.

Tests used:
Format in all cases: functional, cell-based
HCT-8 = assay: Cytotoxicity against human HCT8 cells after 96 hrs by MTT assay; details: HCT-8, 96 h
How it was run: (§1)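 Cell lines from ATCC, grown in RPMI 1640 with 10% FBS plus penicillin/streptomycin at 37 °C, 5% CO2. Seeded at 1200 cells/well; compounds added 24 h later at five concentrations from DMSO stocks (final DMSO 0.1%), triplicate wells.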

BGC-823 = assay: Cytotoxicity against human BGC823 cells after 96 hrs by MTT assay; details: BGC-823, 96 h; how it was run: as §1
Bel-7402 = assay: Cytotoxicity against human BEL-7402 cells after 96 hrs by MTT assay; details: Bel-7402, 96 h; how it was run: as §1
A2780 = assay: Cytotoxicity against human A2780 cells after 96 hrs by MTT assay; details: A2780, 96 h; how it was run: as §1
A549 = assay: Cytotoxicity against human A549 cells after 96 hrs by MTT assay; details: A549, 96 h; how it was run: as §1

| Compound | IC50 (HCT-8) [µg/mL] | IC50 (BGC-823) [µg/mL] | IC50 (Bel-7402) [µg/mL] | IC50 (A2780) [µg/mL] | IC50 (A549) [µg/mL] | pIC50 (HCT-8) | pIC50 (BGC-823) | pIC50 (Bel-7402) | pIC50 (A2780) | pIC50 (A549) |
| --- | --- | --- | --- | --- | --- | --- | --- | --- | --- | --- |
| COC(=O)CCCNC(=O)N(Cc1cc(O)c(O)c(Br)c1Br)Cc1cc(O)c(O)c(Br)c1Cc1cc(O)c(O)c(Br)c1Br | > 10 | > 10 | > 10 | > 10 | > 10 | – | – | – | – | – |
| COC(=O)CCCNC(=O)NCc1cc(O)c(O)c(Br)c1Br | > 10 | > 10 | > 10 | > 10 | > 10 | – | – | – | – | – |
| O=S(=O)(O)OCCc1cc(O)c(O)c(Br)c1Cc1cc(O)c(O)c(Br)c1Br | – | – | – | – | – | 4.92 | 4.82 | 4.87 | < 4.77 | 4.84 |
| COC(=O)CCCNC(=O)NCc1cc(O)c(O)c(Br)c1Cc1cc(O)c(O)c(Br)c1Br | > 10 | > 10 | > 10 | > 10 | > 10 | – | – | – | – | – |
| O=S(=O)(O)OCCc1cc(O)c(O)c(Br)c1 | – | – | – | – | – | 4.73 | 4.72 | 4.69 | 4.68 | 4.73 |
| O=S(=O)(O)OCCc1cc(O)c(O)c(Br)c1Br | – | – | – | – | – | 4.84 | 4.85 | 4.83 | 5.03 | 4.83 |
| OCCc1cc(O)c(O)c(Br)c1Br | – | – | – | – | – | 4.81 | 4.69 | 4.71 | 4.70 | 4.71 |
| COC(=O)CCCN(Cc1cc(O)c(O)c(Br)c1Br)C(=O)NCc1cc(O)c(O)c(Br)c1Br | > 10 | > 10 | > 10 | > 10 | > 10 | – | – | – | – | – |
| O=c1[nH]cc(F)c(=O)[nH]1 [FLUOROURACIL] | – | – | – | – | – | 5.38 | 5.27 | 5.38 | 5.30 | 5.85 |
